The source of these data is ChEMBL document CHEMBL1122418, “Synthesis of 3-hydroxy-3-cyclohexylbutyric acid derivatives. 2. Cyclic analogues of mevalonic acid” (1983).

Common to all, as to format: functional
For experiment [1], the species on record is Rattus norvegicus. The experiment is described as follows: Percent inhibition of [14C]acetate incorporation into cholesterol, after incubation with rat liver slices at 5x10E-4 M concentration. In outline: (§1)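 Rat liver slices (250 mg) incubated in 4 mL Krebs-Ringer bicarbonate buffer, pH 7.4, with 4 mM [2-14C]acetate, with or without test compound; label recovered in CO2, long-chain fatty acids and cholesterol measured and inhibition calculated against untreated slices. Values are arithmetic means of three determinations.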

For experiment [2], the species on record is Rattus norvegicus. The experiment is described as follows: Percent inhibition of [14C]acetate incorporation into CO2, after incubation with rat liver slices at 5x10E-4 M concentration. In outline: as §1
For experiment [3], the species on record is Rattus norvegicus. The experiment is described as follows: Percent inhibition of [14C]acetate incorporation into long-chain fatty acids, after incubation with rat liver slices at 5x10E-4 M concentration. In outline: as §1
The species named for experiment [4] is Rattus norvegicus. The experiment is described as follows: Percent inhibition of [14C]acetate incorporation into CO2, after incubation with rat liver slices at 5x10E-3 M concentration. The gist of the method: as §1
Experiment [5] is filed under the species Rattus norvegicus. The experiment is described as follows: Percent inhibition of [14C]acetate incorporation into long-chain fatty acids, after incubation with rat liver slices at 5x10E-3 M concentration. In outline:
as §1

For experiment [6], the species on record is Rattus norvegicus. Description: Percent inhibition of [14C]acetate incorporation into cholesterol, after incubation with rat liver slices at 5x10E-3 M concentration. The gist of the method:
as §1

The term inhibition denotes the relative decrease from the control value, in per cent. Regarding `CO[C@H]1CCCC[C@H]1C(C)(O)CC(=O)O` (some centres undefined), the inhibition at 500 µM was found to be 25% in the experiment listed under Rattus norvegicus [1], 39% in the experiment listed under Rattus norvegicus [2] and 57% in the experiment listed under Rattus norvegicus [3].

As to `CC1CC(=O)O[C@H]2CCCC[C@@H]12` (some centres undefined), the inhibition at 500 µM in the experiment filed under Rattus norvegicus [1], in the experiment filed under Rattus norvegicus [2] and in the experiment listed under Rattus norvegicus [3] was 10% each time. Also, the inhibition at 5000 µM in the experiment listed under Rattus norvegicus [4] is 24%; in the experiment filed under Rattus norvegicus [5], 62%; in the experiment filed under Rattus norvegicus [6], 39%.

As for `CC1(O)CC(=O)O[C@H]2CCCC[C@H]21` (some centres undefined), the inhibition at 500 µM in the experiment filed under Rattus norvegicus [1], in the experiment listed under Rattus norvegicus [2] and in the experiment listed under Rattus norvegicus [3] was 10% throughout. Besides, the inhibition at 5000 µM was 37% in the experiment filed under Rattus norvegicus [4], 47% in the experiment filed under Rattus norvegicus [5] and 22% in the experiment filed under Rattus norvegicus [6].

`CC(O)(CC(=O)O)[C@@H]1CCCC[C@@H]1O` (some centres undefined): the inhibition at 500 µM in the experiment filed under Rattus norvegicus [1], in the experiment filed under Rattus norvegicus [2] and in the experiment listed under Rattus norvegicus [3] was 10% throughout. Moreover, the inhibition at 5000 µM amounted to 62% in the experiment listed under Rattus norvegicus [4], 68% in the experiment listed under Rattus norvegicus [5] and 50% in the experiment filed under Rattus norvegicus [6].

With `CC(O)(CC(=O)O)C1CCCCC1` (centres undefined) [CYCLOBUTOIC ACID], the values for the inhibition at 500 µM in the experiment filed under Rattus norvegicus [1], in the experiment listed under Rattus norvegicus [2] and in the experiment filed under Rattus norvegicus [3] were 32%, 62% and 72%, respectively.
